Drawing on ChEMBL document CHEMBL1641559, “Facile synthesis and biological evaluation of 3,3-diphenylpropanoyl piperazines as T-type calcium channel blockers” (Bioorg Med Chem Lett, 2011), this text covers inhibition, IC50 and Kd for 46 compounds.

The target in assay [1] is T1, Voltage-dependent T-type calcium channel subunit alpha-1G (Homo sapiens, UniProt O43497). Briefly: Inhibition of T-type alpha1G calcium channel expressed in HEK293 cells assessed as Kcl-induced depolarization at 10 uM. It is filed as cell-based. The procedure, abridged: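 HEK293 cells stably expressing alpha1G plus Kir2.1, grown in DMEM/10% FBS with penicillin, streptomycin, geneticin and puromycin at 37 °C, 5% CO2; seeded 4 × 10^4 cells/well, used next day. Loaded 60 min at room temperature with 5 µM fluo3/AM and 0.001% Pluronic F-127 in Hepes buffer (pH 7.4). Channels activated by 70 mM KCl with 10 mM CaCl2; rise in intracellular Ca2+ read by FDSS6000 fluorescence.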
T1 sequence (O43497 whole entry): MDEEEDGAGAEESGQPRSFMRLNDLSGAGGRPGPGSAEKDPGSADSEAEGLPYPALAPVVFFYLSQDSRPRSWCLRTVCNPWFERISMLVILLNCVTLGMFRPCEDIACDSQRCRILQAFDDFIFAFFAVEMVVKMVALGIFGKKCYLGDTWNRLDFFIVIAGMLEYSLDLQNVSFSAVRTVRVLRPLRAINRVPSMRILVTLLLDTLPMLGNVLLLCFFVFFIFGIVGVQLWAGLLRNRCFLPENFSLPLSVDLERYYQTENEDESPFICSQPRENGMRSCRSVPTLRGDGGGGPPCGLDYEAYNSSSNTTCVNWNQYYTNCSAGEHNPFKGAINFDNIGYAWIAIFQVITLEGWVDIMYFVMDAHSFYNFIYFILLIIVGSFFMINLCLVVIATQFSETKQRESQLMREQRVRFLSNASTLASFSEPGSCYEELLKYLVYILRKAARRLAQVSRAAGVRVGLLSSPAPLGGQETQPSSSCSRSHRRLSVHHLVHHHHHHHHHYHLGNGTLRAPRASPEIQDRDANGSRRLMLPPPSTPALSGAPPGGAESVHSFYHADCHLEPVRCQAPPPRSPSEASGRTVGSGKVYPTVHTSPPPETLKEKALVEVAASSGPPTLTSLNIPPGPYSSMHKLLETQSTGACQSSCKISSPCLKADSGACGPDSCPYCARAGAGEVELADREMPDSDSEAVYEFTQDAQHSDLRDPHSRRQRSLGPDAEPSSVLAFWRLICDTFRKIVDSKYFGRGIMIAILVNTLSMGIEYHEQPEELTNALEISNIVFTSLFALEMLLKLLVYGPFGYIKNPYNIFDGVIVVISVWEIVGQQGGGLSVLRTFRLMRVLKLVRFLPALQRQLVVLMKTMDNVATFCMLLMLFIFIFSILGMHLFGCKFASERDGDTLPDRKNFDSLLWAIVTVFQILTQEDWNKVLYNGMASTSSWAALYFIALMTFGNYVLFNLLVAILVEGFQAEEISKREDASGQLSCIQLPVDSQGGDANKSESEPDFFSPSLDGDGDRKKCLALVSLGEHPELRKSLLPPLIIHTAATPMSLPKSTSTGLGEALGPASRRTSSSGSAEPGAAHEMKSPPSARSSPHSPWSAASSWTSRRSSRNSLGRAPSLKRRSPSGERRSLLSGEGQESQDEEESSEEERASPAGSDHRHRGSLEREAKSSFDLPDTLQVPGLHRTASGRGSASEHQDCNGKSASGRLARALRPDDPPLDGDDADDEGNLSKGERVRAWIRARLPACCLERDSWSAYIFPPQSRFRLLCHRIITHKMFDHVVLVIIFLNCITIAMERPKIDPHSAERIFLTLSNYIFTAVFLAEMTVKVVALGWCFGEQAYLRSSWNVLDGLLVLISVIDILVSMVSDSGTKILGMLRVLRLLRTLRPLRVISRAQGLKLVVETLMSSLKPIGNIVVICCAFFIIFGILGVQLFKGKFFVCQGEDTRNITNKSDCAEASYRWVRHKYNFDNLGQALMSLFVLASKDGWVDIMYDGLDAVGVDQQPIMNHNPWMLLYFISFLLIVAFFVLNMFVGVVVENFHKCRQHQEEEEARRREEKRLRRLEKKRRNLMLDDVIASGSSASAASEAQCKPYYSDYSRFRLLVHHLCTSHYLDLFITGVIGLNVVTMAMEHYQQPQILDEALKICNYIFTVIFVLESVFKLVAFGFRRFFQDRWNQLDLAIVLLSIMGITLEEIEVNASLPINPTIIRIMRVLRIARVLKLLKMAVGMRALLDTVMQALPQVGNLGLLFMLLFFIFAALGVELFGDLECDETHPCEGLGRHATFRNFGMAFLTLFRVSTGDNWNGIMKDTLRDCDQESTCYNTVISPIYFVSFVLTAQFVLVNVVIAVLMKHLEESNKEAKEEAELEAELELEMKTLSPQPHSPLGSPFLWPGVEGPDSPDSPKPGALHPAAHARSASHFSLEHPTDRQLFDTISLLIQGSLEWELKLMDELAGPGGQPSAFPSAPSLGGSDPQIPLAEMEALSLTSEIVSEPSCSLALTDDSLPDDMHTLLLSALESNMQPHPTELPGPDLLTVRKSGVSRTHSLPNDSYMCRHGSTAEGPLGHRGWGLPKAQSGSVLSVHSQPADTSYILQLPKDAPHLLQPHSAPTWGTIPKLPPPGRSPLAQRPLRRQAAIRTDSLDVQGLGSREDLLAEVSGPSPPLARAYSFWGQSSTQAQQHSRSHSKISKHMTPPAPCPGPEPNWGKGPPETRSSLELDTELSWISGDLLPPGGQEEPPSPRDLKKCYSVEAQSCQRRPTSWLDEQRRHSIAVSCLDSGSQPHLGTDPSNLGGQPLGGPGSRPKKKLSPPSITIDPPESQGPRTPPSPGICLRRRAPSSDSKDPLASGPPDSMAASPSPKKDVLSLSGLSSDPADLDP

Assay [2] addresses T1, Voltage-dependent T-type calcium channel subunit alpha-1G. Briefly: Inhibition of T-type alpha1G calcium channel expressed in HEK293 cells by whole-cell patch-clamp method.
Assay [3] has the same target. The experiment in a line: Inhibition of T-type alpha1G calcium channel. Put shortly:
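HEK293 cells stably expressing α1G and Kir2.1 were seeded at 4 × 10⁴ cells/well and used the next day. They were loaded with 5 µM fluo3/AM and 0.001% Pluronic F-127 for 60 min at room temperature in Hepes buffer (pH 7.4). Channels were activated by 70 mM KCl depolarization in buffer containing 10 mM CaCl₂, and the rise in intracellular Ca²⁺ was read by fluorescence (FDSS6000).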

Assay [4] has as its target Voltage-gated inwardly rectifying potassium channel KCNH2 (Homo sapiens, UniProt Q12809). The experiment in a line: Inhibition of human hERG.

Sequence of Voltage-gated inwardly rectifying potassium channel KCNH2 (Q12809 whole entry): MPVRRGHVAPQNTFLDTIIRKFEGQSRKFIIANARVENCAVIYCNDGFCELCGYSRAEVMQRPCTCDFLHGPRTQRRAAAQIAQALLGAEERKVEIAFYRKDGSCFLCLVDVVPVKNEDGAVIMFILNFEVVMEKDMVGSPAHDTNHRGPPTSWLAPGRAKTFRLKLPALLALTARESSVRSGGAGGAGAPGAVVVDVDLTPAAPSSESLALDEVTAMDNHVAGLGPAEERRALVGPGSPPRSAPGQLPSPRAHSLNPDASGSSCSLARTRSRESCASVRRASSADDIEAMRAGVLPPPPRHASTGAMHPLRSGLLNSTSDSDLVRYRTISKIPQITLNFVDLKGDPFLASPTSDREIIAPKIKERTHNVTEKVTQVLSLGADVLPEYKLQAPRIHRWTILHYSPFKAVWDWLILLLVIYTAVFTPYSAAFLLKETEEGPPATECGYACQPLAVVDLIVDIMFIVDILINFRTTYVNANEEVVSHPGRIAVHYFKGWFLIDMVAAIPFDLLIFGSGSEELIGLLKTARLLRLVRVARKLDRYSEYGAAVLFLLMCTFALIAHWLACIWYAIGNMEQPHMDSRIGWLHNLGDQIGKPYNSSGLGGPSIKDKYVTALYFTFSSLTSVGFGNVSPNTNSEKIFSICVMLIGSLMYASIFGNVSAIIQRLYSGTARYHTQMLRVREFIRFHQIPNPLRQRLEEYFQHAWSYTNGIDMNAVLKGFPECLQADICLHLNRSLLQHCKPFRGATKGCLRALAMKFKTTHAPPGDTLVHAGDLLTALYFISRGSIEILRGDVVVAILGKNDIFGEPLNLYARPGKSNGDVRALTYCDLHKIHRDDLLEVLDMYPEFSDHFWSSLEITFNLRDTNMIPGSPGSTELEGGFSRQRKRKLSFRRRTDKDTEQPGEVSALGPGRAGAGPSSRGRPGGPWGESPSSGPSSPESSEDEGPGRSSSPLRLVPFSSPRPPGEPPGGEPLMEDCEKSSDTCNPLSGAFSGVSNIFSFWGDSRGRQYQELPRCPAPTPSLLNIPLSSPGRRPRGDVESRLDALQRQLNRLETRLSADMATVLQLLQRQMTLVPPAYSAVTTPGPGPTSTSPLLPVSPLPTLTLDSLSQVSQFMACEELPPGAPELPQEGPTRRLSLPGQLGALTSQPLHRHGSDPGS

Regarding `COC(=O)c1coc(CN2CCN(C(=O)CC(c3ccc(Cl)cc3)c3cccc(F)c3)CC2)n1` (centres undefined), the inhibition in assay [1] came out at 24.5%.

Regarding `Cc1ccc2nc(CN3CCN(C(=O)CC(c4ccc(Cl)cc4)c4cccc(F)c4)CC3)oc2c1` (centres undefined), the inhibition in assay [1] is 32.2%.

In the case of `COc1ccc(C(CC(=O)N2CCN(Cc3nc4ccc(C)cc4o3)CC2)c2ccc(F)cc2)cc1` (centres undefined), in assay [1], the inhibition came to 23.3%.

Consider `COc1ccc(C(CC(=O)N2CCN(Cc3nc4ccc(C)cc4o3)CC2)c2cccc(F)c2)cc1` (centres undefined), for which the inhibition in assay [1] was determined as 52%.

In the case of `COC(=O)c1coc(CN2CCN(C(=O)CC(c3ccc(F)cc3)c3ccc(C(F)(F)F)cc3)CC2)n1` (centres undefined), the inhibition in assay [1] stood at 51.8%. Also, the IC50 in assay [2] was 1730 nM.

As for `O=c1[nH]c2ccccc2n1C1CCN(CCCC(c2ccc(F)cc2)c2ccc(F)cc2)CC1` [PIMOZIDE], in assay [3], the Kd was 40 nM.

As for `O=C(CC(c1ccc(C(F)(F)F)cc1)c1cccc(F)c1)N1CCN(Cc2nc(C(=O)N3CCOCC3)co2)CC1` (centres undefined), the inhibition in assay [1] is 53.4%.

Take `COc1ccc(C(CC(=O)N2CCN(Cc3nc(C(=O)O)co3)CC2)c2ccc(F)cc2)cc1` (centres undefined): in assay [1], the inhibition is 7.68%.

Consider `COC(=O)c1coc(CN2CCN(C(=O)CC(c3ccccc3)c3ccc(Cl)cc3)CC2)n1` (centres undefined), for which, in assay [1], the inhibition stood at 35%.

As to `Cc1ccc2nc(CN3CCN(C(=O)CC(c4ccc(F)cc4)c4cccc(F)c4)CC3)oc2c1` (centres undefined), the inhibition in assay [1] amounted to 44.9%.

As to `Cc1ccc2nc(CN3CCN(C(=O)CC(c4ccccc4)c4ccc(C(F)(F)F)cc4)CC3)oc2c1` (centres undefined), the inhibition in assay [1] turned out to be 22.4%.

Take `COc1ccc(C(CC(=O)N2CCN(Cc3nc4ccc(C)cc4o3)CC2)c2ccccc2)cc1` (centres undefined): the inhibition in assay [1] was determined as 63.5%. For the same compound, the IC50 in assay [2] was determined as 2480 nM.

As to `COC(=O)c1coc(CN2CCN(C(=O)CC(c3ccccc3)c3ccc(F)cc3)CC2)n1` (centres undefined), the inhibition in assay [1] came out at 27.7%.

`O=C(CC(c1ccc(Cl)cc1)c1cccc(F)c1)N1CCN(Cc2nc(C(=O)N3CCOCC3)co2)CC1` (centres undefined): the inhibition in assay [1] was found to be 48.6%.

Regarding `COC(=O)c1coc(CN2CCN(C(=O)CC(c3ccc(F)cc3)c3ccc(Cl)cc3)CC2)n1` (centres undefined), the inhibition in assay [1] turned out to be 45.1%. Besides, the IC50 in assay [2] turned out to be 8800 nM.

On to `O=C(CC(c1ccc(Br)cc1)c1cccc(F)c1)N1CCN(Cc2nc(CO)co2)CC1` (centres undefined), for which the inhibition in assay [1] worked out at 21.3%.

Regarding `O=C(O)c1coc(CN2CCN(C(=O)CC(c3ccc(F)cc3)c3ccc(C(F)(F)F)cc3)CC2)n1` (centres undefined), the inhibition in assay [1] was found to be 3.62%.

`COC(=O)c1coc(CN2CCN(C(=O)CC(c3ccc(C(F)(F)F)cc3)c3cccc(F)c3)CC2)n1` (centres undefined): the inhibition in assay [1] was found to be 57.6%.

Consider `O=C(O)c1coc(CN2CCN(C(=O)CC(c3ccc(F)cc3)c3ccc(F)cc3)CC2)n1`, for which the inhibition in assay [1] is 3.84%.

As to `Cc1ccc2nc(CN3CCN(C(=O)CC(c4ccc(F)cc4)c4ccc(Br)cc4)CC3)oc2c1` (centres undefined), the inhibition in assay [1] was 11.2%.

Turning to `Cc1ccc2nc(CN3CCN(C(=O)CC(c4ccccc4)c4ccc(F)cc4)CC3)oc2c1` (centres undefined), in assay [1], the inhibition came out at 42.7%. Besides, the IC50 in assay [2] is 1290 nM.

Turning to `Cc1ccc2nc(CN3CCN(C(=O)CC(c4ccccc4)c4ccc(Br)cc4)CC3)oc2c1` (centres undefined), the inhibition in assay [1] came to 13.6%.

Regarding `COC(=O)c1coc(CN2CCN(C(=O)CC(c3ccccc3)c3ccc(Br)cc3)CC2)n1` (centres undefined), the inhibition in assay [1] is 42.8%. Also, the IC50 in assay [2] came out at 21100 nM.

Regarding `COC(=O)c1coc(CN2CCN(C(=O)CC(c3ccc(OC)cc3)c3cccc(F)c3)CC2)n1` (centres undefined), the inhibition in assay [1] turned out to be 25.5%.

For the compound `Cc1ccc2nc(CN3CCN(C(=O)CC(c4ccc(Br)cc4)c4cccc(F)c4)CC3)oc2c1` (centres undefined), the inhibition in assay [1] is 18%.

Consider `Cc1ccc2nc(CN3CCN(C(=O)CC(c4ccccc4)c4ccc(Cl)cc4)CC3)oc2c1` (centres undefined), for which the inhibition in assay [1] stood at 25.9%.

As for `O=C(CC(c1ccc(Br)cc1)c1cccc(F)c1)N1CCN(Cc2nc(C(=O)N3CCOCC3)co2)CC1` (centres undefined), the inhibition in assay [1] stood at 44.6%.

Regarding `Cc1ccc2nc(CN3CCN(C(=O)CC(c4ccc(F)cc4)c4ccc(C(F)(F)F)cc4)CC3)oc2c1` (centres undefined), the inhibition in assay [1] came to 9.84%.

In the case of `O=C(CC(c1ccc(F)cc1)c1cccc(F)c1)N1CCN(Cc2nc(C(=O)N3CCOCC3)co2)CC1` (centres undefined), the inhibition in assay [1] stood at 36.9%.

With `COc1ccc(C(CC(=O)N2CCN(Cc3nc(C(=O)N4CCOCC4)co3)CC2)c2cccc(F)c2)cc1` (centres undefined), the inhibition in assay [1] was 19.7%.

`COC(=O)c1coc(CN2CCN(C(=O)CC(c3ccc(Br)cc3)c3cccc(F)c3)CC2)n1` (centres undefined): the inhibition in assay [1] was 36.6%.

For `O=C(CC(c1ccc(F)cc1)c1cccc(F)c1)N1CCN(Cc2nc(CO)co2)CC1` (centres undefined), the inhibition in assay [1] amounted to 13.7%.

Turning to `COC(=O)c1coc(CN2CCN(C(=O)CC(c3ccc(F)cc3)c3ccc(Br)cc3)CC2)n1` (centres undefined), the inhibition in assay [1] is 42.1%. Besides, the figures for the IC50 in assay [4] and in assay [2] were 2230 nM and 830 nM, respectively.

For `COC(=O)c1coc(CN2CCN(C(=O)CC(c3ccccc3)c3ccc(OC)cc3)CC2)n1` (centres undefined), the inhibition in assay [1] worked out at 22.8%.

In the case of `COC(=O)c1coc(CN2CCN(C(=O)CC(c3ccc(F)cc3)c3ccc(F)cc3)CC2)n1`, the inhibition in assay [1] is 33.5%.

Consider `COC(=O)c1coc(CN2CCN(C(=O)CC(c3ccccc3)c3ccc(C(F)(F)F)cc3)CC2)n1` (centres undefined), for which the inhibition in assay [1] came out at 60.4%. The IC50 in assay [2] amounted to 17000 nM.

Take `COC(=O)c1coc(CN2CCN(C(=O)CC(c3ccc(F)cc3)c3cccc(F)c3)CC2)n1` (centres undefined): the inhibition in assay [1] was 44.5%.

With `O=C(CC(c1ccc(Cl)cc1)c1cccc(F)c1)N1CCN(Cc2nc(CO)co2)CC1` (centres undefined), the inhibition in assay [1] came out at 19.2%.

In the case of `Cc1ccc2nc(CN3CCN(C(=O)CC(c4ccc(F)cc4)c4ccc(F)cc4)CC3)oc2c1`, in assay [1], the inhibition was determined as 30.9%.

Consider `O=C(CC(c1ccc(C(F)(F)F)cc1)c1cccc(F)c1)N1CCN(Cc2nc(CO)co2)CC1` (centres undefined), for which the inhibition in assay [1] amounted to 19.2%.

For the compound `COc1ccc(C(CC(=O)N2CCN(Cc3nc(CO)co3)CC2)c2cccc(F)c2)cc1` (centres undefined), in assay [1], the inhibition was 4.9%.

Consider `Cc1ccc2nc(CN3CCN(C(=O)CC(c4ccc(C(F)(F)F)cc4)c4cccc(F)c4)CC3)oc2c1` (centres undefined), for which the inhibition in assay [1] was determined as 26.4%.

For the compound `Cc1ccc2nc(CN3CCN(C(=O)CC(c4ccc(F)cc4)c4ccc(Cl)cc4)CC3)oc2c1` (centres undefined), the inhibition in assay [1] was determined as 15.5%.

As for `COC(=O)c1coc(CN2CCN(C(=O)CC(c3ccc(F)cc3)c3ccc(OC)cc3)CC2)n1` (centres undefined), the inhibition in assay [1] stood at 24.5%.

Take `O=C(O)c1coc(CN2CCN(C(=O)CC(c3ccc(F)cc3)c3ccc(Cl)cc3)CC2)n1` (centres undefined): the inhibition in assay [1] is 3.62%.

Take `O=C(O)c1coc(CN2CCN(C(=O)CC(c3ccc(F)cc3)c3ccc(Br)cc3)CC2)n1` (centres undefined): the inhibition in assay [1] was 5.42%.
